pIC50: −log10 of the molar value. Active and inactive are the calls of the source. The calls are words filed in the database; no cut-off is given here.

For data set [1], the target named is T1, Serine/threonine-protein kinase WNK1 (Homo sapiens, UniProt Q9H4A3). Kind of data set: Inhibition of TEV cleavage site-fused His6-tagged WNK1 (194 to 483 residues) (unknown origin) expressed in Rosetta (DE3) cells using GST-OSR1(314 to 344) peptide as substrate incubated for 2 hrs by kinase-glo luminescence assay. (Kinase-Glo measures the ATP left after a reaction by luminescence.)
Target sequence in this assay (Q9H4A3 whole entry, the tested form may be a part): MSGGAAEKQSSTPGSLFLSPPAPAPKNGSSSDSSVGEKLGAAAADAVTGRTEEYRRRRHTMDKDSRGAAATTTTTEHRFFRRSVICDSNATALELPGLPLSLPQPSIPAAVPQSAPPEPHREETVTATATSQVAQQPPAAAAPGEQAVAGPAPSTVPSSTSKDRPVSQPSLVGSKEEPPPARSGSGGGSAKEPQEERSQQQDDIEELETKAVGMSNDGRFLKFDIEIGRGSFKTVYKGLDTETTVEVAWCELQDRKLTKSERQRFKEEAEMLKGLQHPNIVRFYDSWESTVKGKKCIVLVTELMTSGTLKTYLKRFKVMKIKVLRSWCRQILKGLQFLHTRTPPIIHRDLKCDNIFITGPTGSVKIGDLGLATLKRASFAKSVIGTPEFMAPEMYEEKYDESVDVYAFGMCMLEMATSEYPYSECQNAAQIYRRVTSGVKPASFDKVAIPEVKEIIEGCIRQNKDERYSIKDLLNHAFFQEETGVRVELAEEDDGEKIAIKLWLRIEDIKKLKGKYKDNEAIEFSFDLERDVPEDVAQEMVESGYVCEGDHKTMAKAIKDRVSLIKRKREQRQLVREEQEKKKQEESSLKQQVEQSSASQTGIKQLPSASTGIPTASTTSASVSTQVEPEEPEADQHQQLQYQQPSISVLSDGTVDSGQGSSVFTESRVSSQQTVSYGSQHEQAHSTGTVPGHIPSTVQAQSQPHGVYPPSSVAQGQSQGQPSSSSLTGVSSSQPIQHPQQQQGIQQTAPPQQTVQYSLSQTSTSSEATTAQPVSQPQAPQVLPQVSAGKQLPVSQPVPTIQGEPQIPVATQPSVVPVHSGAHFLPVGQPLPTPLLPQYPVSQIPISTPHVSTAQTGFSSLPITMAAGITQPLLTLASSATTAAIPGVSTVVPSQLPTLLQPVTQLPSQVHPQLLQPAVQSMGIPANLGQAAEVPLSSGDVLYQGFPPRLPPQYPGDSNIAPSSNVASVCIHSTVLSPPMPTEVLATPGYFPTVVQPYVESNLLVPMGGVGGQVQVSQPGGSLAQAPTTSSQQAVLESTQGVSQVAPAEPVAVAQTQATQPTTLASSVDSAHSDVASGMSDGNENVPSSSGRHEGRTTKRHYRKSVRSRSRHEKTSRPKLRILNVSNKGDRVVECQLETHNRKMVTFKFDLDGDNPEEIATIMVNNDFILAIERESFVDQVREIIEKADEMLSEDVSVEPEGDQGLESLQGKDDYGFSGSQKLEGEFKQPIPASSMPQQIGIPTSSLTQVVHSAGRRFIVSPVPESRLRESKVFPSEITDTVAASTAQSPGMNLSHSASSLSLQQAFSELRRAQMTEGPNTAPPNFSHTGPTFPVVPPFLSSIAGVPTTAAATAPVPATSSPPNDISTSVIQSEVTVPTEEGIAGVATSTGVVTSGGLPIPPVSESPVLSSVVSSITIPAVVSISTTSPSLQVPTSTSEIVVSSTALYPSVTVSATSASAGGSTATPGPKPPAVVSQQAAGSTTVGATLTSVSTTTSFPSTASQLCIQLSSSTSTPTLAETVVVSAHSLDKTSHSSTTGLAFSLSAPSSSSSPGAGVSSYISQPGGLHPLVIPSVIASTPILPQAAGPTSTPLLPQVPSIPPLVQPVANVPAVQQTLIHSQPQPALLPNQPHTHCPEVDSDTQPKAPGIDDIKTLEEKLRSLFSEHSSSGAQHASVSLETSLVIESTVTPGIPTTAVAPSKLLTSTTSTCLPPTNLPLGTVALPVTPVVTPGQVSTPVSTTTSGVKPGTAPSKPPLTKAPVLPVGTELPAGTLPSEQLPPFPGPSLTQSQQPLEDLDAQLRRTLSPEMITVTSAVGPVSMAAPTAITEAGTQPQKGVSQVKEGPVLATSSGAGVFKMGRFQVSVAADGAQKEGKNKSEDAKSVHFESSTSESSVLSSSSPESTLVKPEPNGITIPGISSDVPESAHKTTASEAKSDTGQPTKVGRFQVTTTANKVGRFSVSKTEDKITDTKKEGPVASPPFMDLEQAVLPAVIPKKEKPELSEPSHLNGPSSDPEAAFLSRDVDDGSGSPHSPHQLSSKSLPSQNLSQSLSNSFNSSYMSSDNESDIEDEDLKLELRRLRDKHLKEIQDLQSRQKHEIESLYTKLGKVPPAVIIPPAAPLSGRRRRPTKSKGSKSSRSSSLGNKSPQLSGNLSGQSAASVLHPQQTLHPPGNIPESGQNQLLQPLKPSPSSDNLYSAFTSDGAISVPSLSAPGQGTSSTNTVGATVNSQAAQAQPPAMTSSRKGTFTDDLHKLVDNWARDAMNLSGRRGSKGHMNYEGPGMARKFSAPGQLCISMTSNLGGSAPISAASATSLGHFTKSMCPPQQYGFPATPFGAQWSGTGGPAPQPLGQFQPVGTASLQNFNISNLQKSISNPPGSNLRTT

Data set [2] addresses T1, Serine/threonine-protein kinase WNK1. Kind of data set: Inhibition of TEV cleavage site-fused His6-tagged WNK1 (194 to 483 residues) (unknown origin) expressed in Rosetta (DE3) cells using GST-OSR1(314 to 344) peptide as substrate measured after 30 mins by [gamma-32P]-ATP based liquid scintillation counting analysis. The format is biochemical. In outline:
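Radiometric kinase assay using [γ-32P]ATP at low enzyme concentration. It was chosen over the luminescence format for more precise IC50 determination.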
Target sequence in this assay (Q9H4A3 whole entry, the tested form may be a part): as above

In data set [3] the target is Mitogen-activated protein kinase 10 (Homo sapiens) (UniProt P53779). Kind of data set: Inhibition of JNK3 (unknown origin) at 10 uM.
The target of data set [4] is Mitogen-activated protein kinase 9 (Homo sapiens) (UniProt P45984). Kind of data set: Inhibition of JNK2 (unknown origin) at 10 uM.
Chain of Mitogen-activated protein kinase 9 (Homo sapiens) (P45984 whole entry, looked up): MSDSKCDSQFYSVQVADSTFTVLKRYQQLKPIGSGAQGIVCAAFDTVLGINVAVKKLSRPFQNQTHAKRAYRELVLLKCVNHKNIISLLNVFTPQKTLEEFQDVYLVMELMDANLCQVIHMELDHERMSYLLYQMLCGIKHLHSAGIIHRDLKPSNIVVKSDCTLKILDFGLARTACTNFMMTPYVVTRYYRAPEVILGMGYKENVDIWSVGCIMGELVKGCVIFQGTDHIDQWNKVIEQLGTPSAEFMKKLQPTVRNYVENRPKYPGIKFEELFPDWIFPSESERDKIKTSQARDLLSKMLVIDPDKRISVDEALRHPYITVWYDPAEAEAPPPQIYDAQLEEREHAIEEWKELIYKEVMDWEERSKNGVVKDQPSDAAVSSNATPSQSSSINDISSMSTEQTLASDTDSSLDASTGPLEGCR
The target in data set [5] is T1, Serine/threonine-protein kinase WNK1. Kind of data set: Inhibition of WNK1 (unknown origin) at 10 uM relative to control.
Target sequence in this assay (Q9H4A3 whole entry, looked up, the tested form may be a part): as the sequence (Q9H4A3 whole entry, the tested form may be a part) above
Data set [6] addresses Serine/threonine-protein kinase WNK2 (Homo sapiens) (UniProt Q9Y3S1). Kind of data set: Inhibition of WNK2 (unknown origin) at 10 uM relative to control.
For another data set, the system named is MDA-MB-231. Kind of data set: Cytotoxicity against human MDA-MB-231 cells assessed as cell viability up to 12 uM measured after 24 hrs. The format is toxicity, cell-based. The settings on record: mda-mb-231, 24 h.
Data set [7] deals with Serine/threonine-protein kinase WNK3 (Homo sapiens) (UniProt Q9BYP7). Put plainly: Inhibition of WNK3 (unknown origin) at 10 uM relative to control.
Chain of Serine/threonine-protein kinase WNK3 (Homo sapiens) (Q9BYP7 whole entry): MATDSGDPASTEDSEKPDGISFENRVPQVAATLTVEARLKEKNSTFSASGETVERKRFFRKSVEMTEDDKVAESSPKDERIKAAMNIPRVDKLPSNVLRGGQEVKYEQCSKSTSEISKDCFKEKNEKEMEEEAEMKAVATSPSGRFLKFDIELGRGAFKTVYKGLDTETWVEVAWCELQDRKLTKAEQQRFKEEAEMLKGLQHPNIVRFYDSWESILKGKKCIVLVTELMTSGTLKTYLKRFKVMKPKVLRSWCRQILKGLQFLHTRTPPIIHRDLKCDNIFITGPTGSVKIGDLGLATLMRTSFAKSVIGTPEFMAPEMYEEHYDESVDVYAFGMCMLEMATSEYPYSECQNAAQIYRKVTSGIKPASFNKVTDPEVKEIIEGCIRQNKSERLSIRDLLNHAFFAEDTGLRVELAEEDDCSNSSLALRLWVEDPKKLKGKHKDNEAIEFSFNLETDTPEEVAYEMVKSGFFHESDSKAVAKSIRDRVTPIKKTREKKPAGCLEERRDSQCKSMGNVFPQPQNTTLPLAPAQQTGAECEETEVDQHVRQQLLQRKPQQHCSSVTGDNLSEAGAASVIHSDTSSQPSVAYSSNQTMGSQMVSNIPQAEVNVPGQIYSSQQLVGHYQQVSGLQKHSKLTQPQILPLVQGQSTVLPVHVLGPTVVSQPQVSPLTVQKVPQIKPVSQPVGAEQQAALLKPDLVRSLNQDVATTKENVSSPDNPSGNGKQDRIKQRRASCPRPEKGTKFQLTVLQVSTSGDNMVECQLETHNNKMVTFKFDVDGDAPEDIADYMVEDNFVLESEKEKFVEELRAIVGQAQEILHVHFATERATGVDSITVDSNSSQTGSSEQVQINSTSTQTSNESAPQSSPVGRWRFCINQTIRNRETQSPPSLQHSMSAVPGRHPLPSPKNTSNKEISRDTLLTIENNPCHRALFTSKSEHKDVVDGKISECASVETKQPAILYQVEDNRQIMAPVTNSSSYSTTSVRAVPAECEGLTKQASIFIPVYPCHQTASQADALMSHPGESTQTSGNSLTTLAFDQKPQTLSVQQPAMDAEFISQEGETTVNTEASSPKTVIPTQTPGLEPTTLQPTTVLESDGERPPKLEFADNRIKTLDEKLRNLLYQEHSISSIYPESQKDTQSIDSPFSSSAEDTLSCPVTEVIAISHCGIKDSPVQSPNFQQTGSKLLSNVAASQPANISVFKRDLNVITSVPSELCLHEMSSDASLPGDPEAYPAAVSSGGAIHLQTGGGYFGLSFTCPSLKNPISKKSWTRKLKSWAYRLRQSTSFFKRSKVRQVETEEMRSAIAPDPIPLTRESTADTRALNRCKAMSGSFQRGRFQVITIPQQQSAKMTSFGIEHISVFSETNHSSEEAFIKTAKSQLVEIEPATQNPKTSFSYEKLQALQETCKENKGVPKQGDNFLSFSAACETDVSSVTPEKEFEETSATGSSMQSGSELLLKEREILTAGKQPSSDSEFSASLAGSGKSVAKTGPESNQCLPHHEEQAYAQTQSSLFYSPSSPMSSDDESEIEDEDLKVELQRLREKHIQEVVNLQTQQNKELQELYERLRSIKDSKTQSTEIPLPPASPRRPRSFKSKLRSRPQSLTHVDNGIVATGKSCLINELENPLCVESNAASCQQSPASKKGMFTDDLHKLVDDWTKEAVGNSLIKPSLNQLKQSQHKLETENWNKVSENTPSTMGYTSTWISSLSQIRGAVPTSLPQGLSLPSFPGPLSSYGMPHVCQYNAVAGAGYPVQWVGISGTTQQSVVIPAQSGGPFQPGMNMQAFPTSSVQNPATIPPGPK
Data set [8] deals with T1, Serine/threonine-protein kinase WNK1. Kind of data set: Inhibition of WNK1 in human MDA-MB-231 cells assessed as reduction in OSR1 phosphorylation measured after 24 hrs by Western blot analysis. Format: cell-based. The essentials:
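Endogenous OSR1 phosphorylation was measured in MDA-MB-231 breast cancer cells. Experiments were run in triplicate, and an IC50 was derived from the phosphorylation read-out.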
Target sequence in this assay (Q9H4A3 whole entry, the tested form may be a part): as the sequence (Q9H4A3 whole entry, the tested form may be a part) above
Background: Immunoblotting shows a protein as a band on a membrane.

For the next data set, the species on record is Homo sapiens. Put plainly: Selectivity ratio of IC50 for WNK3 (118 to 409 residues) (unknown origin) expressed in Escherichia coli BL21 DE3 to IC50 for TEV cleavage site-fused His6-tagged WNK1 (194 to 483 residues) (unknown origin) expressed in Rosetta (DE3) cells.

`O=[N+]([O-])c1cc(S(=O)(=O)C(Cl)(Cl)Br)ccc1Nc1ccccc1`: the results for the pIC50 in [1] and in [2] were 4.12 and 5.14, respectively.
For `CCS(=O)(=O)c1ccc(NC2CCCCC2)c([N+](=O)[O-])c1`, the negative logarithm of the IC50 (pIC50) (usually the negative decadic logarithm of the IC50, by convention in mol/L) in data set [1] was under 3.00.
For `CS(=O)(=O)c1ccc(NC2CCCCC2)c([N+](=O)[O-])c1`, in data set [1], the pIC50 was under 3.00.
As to `O=[N+]([O-])c1cc(S(=O)(=O)C(Cl)(Cl)Br)ccc1NCc1ccco1`, the values for the pIC50 in data set [1] and in [2] were 4.82 and 5.30, respectively.
As for `O=[N+]([O-])c1cc(S(=O)(=O)C(F)(F)F)ccc1NC1CCCCC1`, the pIC50 in [1] and in data set [2] was under 3.00 in each case.
On to `O=[N+]([O-])c1cc(S(=O)(=O)C(Cl)(Cl)Br)ccc1NC1CCCC1`, for which the pIC50 in data set [1] was 4.03; in data set [2] it was 5.19.
For the compound `O=[N+]([O-])c1cc(S(=O)(=O)C(Cl)(Cl)Br)ccc1NCCCc1ccccc1`, the inhibition result in [3] and in [4] was “Active” in each case. For the same compound, the inhibition in [5] and in [6] was 20% in each case. The values for the pIC50 in data set [1] and in data set [2] were 4.10 and 5.22, respectively.
For the compound `CN1CCN(c2ccc(S(=O)(=O)C(Cl)(Cl)Br)cc2[N+](=O)[O-])CC1`, in data set [1], the pIC50 was under 3.00.
Turning to `O=[N+]([O-])c1cc(S(=O)(=O)C(Cl)(Cl)Br)ccc1NC1CCCCC1`, the Activity entry in the data set with MDA-MB-231 is recorded as “Non-Toxic”. The inhibition in [7] and in [5] was 20% each time. In addition, the pIC50 in [1] is 5.40; in [8] it was 5.37; in data set [2], 5.80. The Ratio IC50 in the data set listed under Homo sapiens was 10.
`O=[N+]([O-])c1cc(S(=O)(=O)C(Cl)(Cl)Cl)ccc1NC1CCCCC1` gave a pIC50 in data set [1] of under 3.00.
On the same count and under the same terms, the figure for `O=[N+]([O-])c1cc(S(=O)(=O)C(Cl)Cl)ccc1NC1CCCCC1` is under 3.00; for `O=S(=O)(c1ccc(NC2CCCCC2)cc1)C(Cl)(Cl)Br` it is under 3.00.
On the same count and under the same terms, the figure for `O=[N+]([O-])c1ccccc1NC1CCCCC1` is under 3.00.

For the origin of these results see ChEMBL document CHEMBL5126644, “Synthesis and Structural Characterization of Novel Trihalo-sulfone Inhibitors of WNK1” (ACS Med Chem Lett, 2022).
